Data from ChEMBL document CHEMBL1781920, “Synthesis and antimicrobial activity of some new 4-hetarylpyrazole and furo[2,3-c]pyrazole derivatives” (2011).
≈ marks a conversion by molar mass, not a printed value.

The compounds below were run on Botrytis fabae (assay: Antifungal activity against Botrytis fabae ATCC 14862 at 1 mg/ml after 48 hrs by agar-diffusion method). Settings: ATCC 14862, 48 h, read-out: IZ.
Format: functional
Outline: (§1)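 Fungi were seeded at 10⁴ CFU/mL onto nutrient agar plates. Filter-paper disks carried compound dissolved in DMF at 1 mg/mL, two disks per plate, in triplicate, with a DMF-only control. After 48 h incubation at 37 °C, the average diameter of the growth-inhibition zone was read in mm.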

Compound | zone of inhibition at 1000 µg/mL [mm]
Cc1[nH]n(-c2ccccc2)c(=O)c1C(=O)c1cc2ccccc2o1 | 19
Cc1nn(-c2ccccc2)c2c1/C(=N/c1cnccn1)CO2 | 16

The compounds below were run on Bacillus subtilis (assay: Antibacterial activity against Bacillus subtilis ATCC 6633 after 24 hrs by serial dilution method relative to chloramphenicol). Settings: not given.
Format: functional

Compound | Activity [%]
Cc1[nH]n(-c2ccccc2)c(=O)c1C(=O)c1cc2ccccc2o1 | 50
Cc1nn(-c2ccccc2)c2c1/C(=N/c1cnccn1)CO2 | 25

The compounds below were run on Botrytis fabae (assay: Antifungal activity against Botrytis fabae ATCC 14862 after 48 hrs by serial dilution method). Settings: ATCC 14862, 48 h.
Format: functional
Outline: (§2)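 MICs were measured by microdilution in Sabouraud liquid medium, for compounds with disk zones >14 mm. DMF stocks were serially diluted twofold across 500–3.125. Sealed plates were incubated at 37 °C for 48 h in a humid chamber. The lowest concentration with no visible turbidity was recorded as the MIC.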

MIC [µg/mL] | Compound
50 (≈ 157 µM) | Cc1[nH]n(-c2ccccc2)c(=O)c1C(=O)c1cc2ccccc2o1
100 (≈ 343 µM) | Cc1nn(-c2ccccc2)c2c1/C(=N/c1cnccn1)CO2

What follows are compounds tested on Bacillus subtilis (assay: Antibacterial activity against Bacillus subtilis ATCC 6633 at 1 mg/ml after 24 hrs by agar-diffusion method). Settings: ATCC 6633, 24 h, read-out: IZ.
Format: functional
Outline: (§3)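 Agar disk diffusion on nutrient agar seeded with about 10⁶ CFU/mL of the test bacterium. Filter-paper disks were impregnated with compound in DMF at 1 mg/mL, two disks per plate, in triplicate. DMF alone served as control. Plates were incubated at 37 °C for 24 h, and the mean inhibition-zone diameter was recorded in mm.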

Compound | zone of inhibition at 1000 µg/mL [mm]
CC(=O)OCC1=C(C(=O)O)N2C(=O)[C@@H](NC(=O)Cc3cccs3)[C@H]2SC1 [CEPHALOTHIN] | 36
O=C(N[C@H](CO)[C@H](O)c1ccc([N+](=O)[O-])cc1)C(Cl)Cl [CHLORAMPHENICOL] | 42
Cc1[nH]n(-c2ccccc2)c(=O)c1C(=O)c1cc2ccccc2o1 | 38
Cc1nn(-c2ccccc2)c2c1/C(=N/c1cnccn1)CO2 | 32

Each compound was assayed on Bacillus thuringiensis (assay: Antibacterial activity against Bacillus thuringiensis ATCC 6051 after 24 hrs by serial dilution method relative to chloramphenicol). Settings: not given.
Format: functional

Compound | Activity [%]
Cc1[nH]n(-c2ccccc2)c(=O)c1C(=O)c1cc2ccccc2o1 | 50

These compounds were tested on Bacillus subtilis (assay: Antibacterial activity against Bacillus subtilis ATCC 6633 after 24 hrs by serial dilution method). Settings: ATCC 6633, 24 h.
Format: functional
Outline: (§4)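 Broth microdilution in Mueller–Hinton broth, run only for compounds giving zones >14 mm in the disk test. DMF stocks were diluted twofold from 500 to 3.125, and about 10⁶ CFU/mL bacteria were added per well. Sealed plates were kept at 37 °C for 24 h in a humid chamber. MIC was taken as the lowest concentration without visible turbidity.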

MIC [µg/mL] | Compound
6.25 (≈ 15.8 µM) | CC(=O)OCC1=C(C(=O)O)N2C(=O)[C@@H](NC(=O)Cc3cccs3)[C@H]2SC1 [CEPHALOTHIN]
6.25 (≈ 19.6 µM) | Cc1[nH]n(-c2ccccc2)c(=O)c1C(=O)c1cc2ccccc2o1
12.5 (≈ 42.9 µM) | Cc1nn(-c2ccccc2)c2c1/C(=N/c1cnccn1)CO2

Compound | MIC [µg/mL]
O=C(N[C@H](CO)[C@H](O)c1ccc([N+](=O)[O-])cc1)C(Cl)Cl [CHLORAMPHENICOL] | 3.12 (≈ 9.67 µM)

Each compound was assayed on Bacillus thuringiensis (assay: Antibacterial activity against Bacillus thuringiensis ATCC 6051 after 24 hrs by serial dilution method). Settings: ATCC 6051, 24 h.
Format: functional
Outline: as §4

MIC [µg/mL] | Compound
6.25 (≈ 15.8 µM) | CC(=O)OCC1=C(C(=O)O)N2C(=O)[C@@H](NC(=O)Cc3cccs3)[C@H]2SC1 [CEPHALOTHIN]
6.25 (≈ 19.6 µM) | Cc1[nH]n(-c2ccccc2)c(=O)c1C(=O)c1cc2ccccc2o1
100 (≈ 343 µM) | Cc1nn(-c2ccccc2)c2c1/C(=N/c1cnccn1)CO2

Compound | MIC [µg/mL]
O=C(N[C@H](CO)[C@H](O)c1ccc([N+](=O)[O-])cc1)C(Cl)Cl [CHLORAMPHENICOL] | 3.12 (≈ 9.67 µM)

These compounds were tested on Escherichia coli (assay: Antibacterial activity against Escherichia coli ATCC 14169 at 1 mg/ml after 24 hrs by agar-diffusion method). Settings: ATCC 14169, 24 h, read-out: IZ.
Format: functional
Outline: as §3

Compound | zone of inhibition at 1000 µg/mL [mm]
CC(=O)OCC1=C(C(=O)O)N2C(=O)[C@@H](NC(=O)Cc3cccs3)[C@H]2SC1 [CEPHALOTHIN] | 38
O=C(N[C@H](CO)[C@H](O)c1ccc([N+](=O)[O-])cc1)C(Cl)Cl [CHLORAMPHENICOL] | 37
Cc1[nH]n(-c2ccccc2)c(=O)c1C(=O)c1cc2ccccc2o1 | 15
Cc1nn(-c2ccccc2)c2c1/C(=N/c1cnccn1)CO2 | 20

What follows are compounds tested on Pseudomonas aeruginosa (assay: Antibacterial activity against Pseudomonas aeruginosa ATCC 27853 at 1 mg/ml after 24 hrs by agar-diffusion method). Settings: ATCC 27853, 24 h, read-out: IZ.
Format: functional
Outline: as §3

Compound | zone of inhibition at 1000 µg/mL [mm]
CC(=O)OCC1=C(C(=O)O)N2C(=O)[C@@H](NC(=O)Cc3cccs3)[C@H]2SC1 [CEPHALOTHIN] | 37
O=C(N[C@H](CO)[C@H](O)c1ccc([N+](=O)[O-])cc1)C(Cl)Cl [CHLORAMPHENICOL] | 38
Cc1[nH]n(-c2ccccc2)c(=O)c1C(=O)c1cc2ccccc2o1 | 33
Cc1nn(-c2ccccc2)c2c1/C(=N/c1cnccn1)CO2 | 16

The compounds below were run on Escherichia coli (assay: Antibacterial activity against Escherichia coli ATCC 14169 after 24 hrs by serial dilution method). Settings: ATCC 14169, 24 h.
Format: functional
Outline: as §4

MIC [µg/mL] | Compound
6.25 (≈ 15.8 µM) | CC(=O)OCC1=C(C(=O)O)N2C(=O)[C@@H](NC(=O)Cc3cccs3)[C@H]2SC1 [CEPHALOTHIN]
100 (≈ 314 µM) | Cc1[nH]n(-c2ccccc2)c(=O)c1C(=O)c1cc2ccccc2o1
50 (≈ 172 µM) | Cc1nn(-c2ccccc2)c2c1/C(=N/c1cnccn1)CO2

Compound | MIC [µg/mL]
O=C(N[C@H](CO)[C@H](O)c1ccc([N+](=O)[O-])cc1)C(Cl)Cl [CHLORAMPHENICOL] | 6.25 (≈ 19.3 µM)

What follows are compounds tested on Bacillus subtilis (assay: Antibacterial activity against Bacillus subtilis ATCC 6633 after 24 hrs by serial dilution method relative to cephalothin). Settings: not given.
Format: functional

Compound | Activity [%]
Cc1nn(-c2ccccc2)c2c1/C(=N/c1cnccn1)CO2 | 50

These compounds were tested on Fusarium oxysporum (assay: Antifungal activity against Fusarium oxysporum ATCC 16417 after 48 hrs by serial dilution method). Settings: ATCC 16417, 48 h.
Format: functional
Outline: as §2

MIC [µg/mL] | Compound
25 (≈ 78.5 µM) | Cc1[nH]n(-c2ccccc2)c(=O)c1C(=O)c1cc2ccccc2o1
12.5 (≈ 42.9 µM) | Cc1nn(-c2ccccc2)c2c1/C(=N/c1cnccn1)CO2

The compounds below were run on Fusarium oxysporum (assay: Antifungal activity against Fusarium oxysporum ATCC 16417 at 1 mg/ml after 48 hrs by agar-diffusion method). Settings: ATCC 16417, 48 h, read-out: IZ.
Format: functional
Outline: as §1

Compound | zone of inhibition at 1000 µg/mL [mm]
Cc1[nH]n(-c2ccccc2)c(=O)c1C(=O)c1cc2ccccc2o1 | 26
Cc1nn(-c2ccccc2)c2c1/C(=N/c1cnccn1)CO2 | 31

Each compound was assayed on Bacillus thuringiensis (assay: Antibacterial activity against Bacillus thuringiensis ATCC 6051 at 1 mg/ml after 24 hrs by agar-diffusion method). Settings: ATCC 6051, 24 h, read-out: IZ.
Format: functional
Outline: as §3

Compound | zone of inhibition at 1000 µg/mL [mm]
CC(=O)OCC1=C(C(=O)O)N2C(=O)[C@@H](NC(=O)Cc3cccs3)[C@H]2SC1 [CEPHALOTHIN] | 37
O=C(N[C@H](CO)[C@H](O)c1ccc([N+](=O)[O-])cc1)C(Cl)Cl [CHLORAMPHENICOL] | 44
Cc1[nH]n(-c2ccccc2)c(=O)c1C(=O)c1cc2ccccc2o1 | 37
Cc1nn(-c2ccccc2)c2c1/C(=N/c1cnccn1)CO2 | 15

Each compound was assayed on Pseudomonas aeruginosa (assay: Antibacterial activity against Pseudomonas aeruginosa ATCC 27853 after 24 hrs by serial dilution method). Settings: ATCC 27853, 24 h.
Format: functional
Outline: as §4

MIC [µg/mL] | Compound
6.25 (≈ 15.8 µM) | CC(=O)OCC1=C(C(=O)O)N2C(=O)[C@@H](NC(=O)Cc3cccs3)[C@H]2SC1 [CEPHALOTHIN]
12.5 (≈ 39.3 µM) | Cc1[nH]n(-c2ccccc2)c(=O)c1C(=O)c1cc2ccccc2o1
100 (≈ 343 µM) | Cc1nn(-c2ccccc2)c2c1/C(=N/c1cnccn1)CO2

Compound | MIC [µg/mL]
O=C(N[C@H](CO)[C@H](O)c1ccc([N+](=O)[O-])cc1)C(Cl)Cl [CHLORAMPHENICOL] | 6.25 (≈ 19.3 µM)
